One block for each compound: values may come before it.
How the values were obtained:
Caudate [1] = assay: Drug uptake in cynomolgus monkey caudate after 55 mins; format: ADME, tissue-based, Macaca fascicularis, Caudate nucleus; details: in vivo
Method in brief: (§1)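 Chase microPET scans in the same male cynomolgus monkey after i.v. 11C radiotracer (6.90–18.10 mCi). R,S-citalopram·HBr, 1.5 mg/kg, was given i.v. as a 30 s bolus at 45 min (ratios at 45 and 85 min) or 60 min (ratios at 55 and 115 min) post-tracer. Value is the region-to-cerebellum activity ratio before and after citalopram.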

Caudate [2] = assay: Drug uptake in cynomolgus monkey caudate in presence of citalopram after 115 mins; format: ADME, tissue-based, Macaca fascicularis, Caudate nucleus; details: in vivo; method in brief: as §1
Putamen [3] = assay: Drug uptake in cynomolgus monkey putamen after 55 mins; format: ADME, tissue-based, Macaca fascicularis; details: in vivo; method in brief: as §1
Putamen [4] = assay: Drug uptake in cynomolgus monkey putamen in presence of citalopram after 115 mins; format: ADME, tissue-based, Macaca fascicularis; details: in vivo; method in brief: as §1
Thalamus [5] = assay: Drug uptake in cynomolgus monkey thalamus after 55 mins; format: ADME, tissue-based, Macaca fascicularis; details: in vivo; method in brief: as §1
Thalamus [6] = assay: Drug uptake in cynomolgus monkey thalamus in presence of citalopram after 115 mins; format: ADME, tissue-based, Macaca fascicularis; details: in vivo; method in brief: as §1
Midbrain [7] = assay: Drug uptake in cynomolgus monkey midbrain after 55 mins; format: ADME, tissue-based, Macaca fascicularis; details: in vivo; method in brief: as §1
Midbrain [8] = assay: Drug uptake in cynomolgus monkey midbrain in presence of citalopram after 115 mins; format: ADME, tissue-based, Macaca fascicularis; details: in vivo; method in brief: as §1
Pons [9] = assay: Drug uptake in cynomolgus monkey pons after 55 mins; format: ADME, tissue-based, Macaca fascicularis; details: in vivo; method in brief: as §1
Pons [10] = assay: Drug uptake in cynomolgus monkey pons in presence of citalopram after 115 mins; format: ADME, tissue-based, Macaca fascicularis; details: in vivo; method in brief: as §1
Medulla [11] = assay: Drug uptake in cynomolgus monkey medulla after 55 mins; format: ADME, tissue-based, Macaca fascicularis, Medulla of organ; details: in vivo; method in brief: as §1
Medulla [12] = assay: Drug uptake in cynomolgus monkey medulla in presence of citalopram after 115 mins; format: ADME, tissue-based, Macaca fascicularis, Medulla of organ; details: in vivo; method in brief: as §1
Occipital cortex [13] = assay: Drug uptake in cynomolgus monkey occipital cortex after 55 mins; format: ADME, tissue-based, Macaca fascicularis; details: in vivo; method in brief: as §1
Occipital cortex [14] = assay: Drug uptake in cynomolgus monkey occipital cortex in presence of citalopram after 115 mins; format: ADME, tissue-based, Macaca fascicularis; details: in vivo; method in brief: as §1
Frontal cortex [15] = assay: Drug uptake in cynomolgus monkey frontal cortex after 55 mins; format: ADME, tissue-based, Macaca fascicularis; details: in vivo; method in brief: as §1
Frontal cortex [16] = assay: Drug uptake in cynomolgus monkey frontal cortex in presence of citalopram after 115 mins; format: ADME, tissue-based, Macaca fascicularis; details: in vivo; method in brief: as §1
[17] = Partition coefficient, log P at pH 7.4; format: physicochemical; details: octanol/water
Method in brief: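 Each 11C-labelled radiotracer was partitioned between 1-octanol and 0.02 M phosphate buffer at pH 7.4.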

Caudate [18] = assay: Drug uptake in cynomolgus monkey caudate after 85 mins; format: ADME, tissue-based, Macaca fascicularis, Caudate nucleus; details: in vivo
Method in brief: (§2)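 Baseline microPET (Concorde P4) scans in one anesthetized adult male cynomolgus monkey (7.50–8.35 kg) after i.v. radiotracer. Attenuation correction used a 68Ge transmission scan; OSEM reconstruction, 3 mm resolution. Value is the region-of-interest to cerebellum activity ratio at 85 min post-injection.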

Midbrain [19] = assay: Drug uptake in cynomolgus monkey midbrain after 85 mins; format: ADME, tissue-based, Macaca fascicularis; details: in vivo; method in brief: as §2
Putamen [20] = assay: Drug uptake in cynomolgus monkey putamen after 85 mins; format: ADME, tissue-based, Macaca fascicularis; details: in vivo; method in brief: as §2
Thalamus [21] = assay: Drug uptake in cynomolgus monkey thalamus after 85 mins; format: ADME, tissue-based, Macaca fascicularis; details: in vivo; method in brief: as §2
Pons [22] = assay: Drug uptake in cynomolgus monkey pons after 85 mins; format: ADME, tissue-based, Macaca fascicularis; details: in vivo; method in brief: as §2
Medulla [23] = assay: Drug uptake in cynomolgus monkey medulla after 85 mins; format: ADME, tissue-based, Macaca fascicularis, Medulla of organ; details: in vivo; method in brief: as §2
Occipital cortex [24] = assay: Drug uptake in cynomolgus monkey occipital cortex after 85 mins; format: ADME, tissue-based, Macaca fascicularis; details: in vivo; method in brief: as §2
Frontal cortex [25] = assay: Drug uptake in cynomolgus monkey frontal cortex after 85 mins; format: ADME, tissue-based, Macaca fascicularis; details: in vivo; method in brief: as §2
Caudate [26] = assay: Drug uptake in cynomolgus monkey caudate in presence of citalopram after 85 mins; format: ADME, tissue-based, Macaca fascicularis, Caudate nucleus; details: in vivo; method in brief: as §1
Putamen [27] = assay: Drug uptake in cynomolgus monkey putamen after 45 mins; format: ADME, tissue-based, Macaca fascicularis; details: in vivo, 0.75 h; method in brief: as §1
Putamen [28] = assay: Drug uptake in cynomolgus monkey putamen in presence of citalopram after 85 mins; format: ADME, tissue-based, Macaca fascicularis; details: in vivo; method in brief: as §1
Thalamus [29] = assay: Drug uptake in cynomolgus monkey thalamus in presence of citalopram after 85 mins; format: ADME, tissue-based, Macaca fascicularis; details: in vivo; method in brief: as §1
Midbrain [30] = assay: Drug uptake in cynomolgus monkey midbrain after 45 mins; format: ADME, tissue-based, Macaca fascicularis; details: in vivo, 0.75 h; method in brief: as §1
Midbrain [31] = assay: Drug uptake in cynomolgus monkey midbrain in presence of citalopram after 85 mins; format: ADME, tissue-based, Macaca fascicularis; details: in vivo; method in brief: as §1
Pons [32] = assay: Drug uptake in cynomolgus monkey pons after 45 mins; format: ADME, tissue-based, Macaca fascicularis; details: in vivo, 0.75 h; method in brief: as §1
Pons [33] = assay: Drug uptake in cynomolgus monkey pons in presence of citalopram after 85 mins; format: ADME, tissue-based, Macaca fascicularis; details: in vivo; method in brief: as §1
Medulla [34] = assay: Drug uptake in cynomolgus monkey medulla after 45 mins; format: ADME, tissue-based, Macaca fascicularis, Medulla of organ; details: in vivo, 0.75 h; method in brief: as §1
Medulla [35] = assay: Drug uptake in cynomolgus monkey medulla in presence of citalopram after 85 mins; format: ADME, tissue-based, Macaca fascicularis, Medulla of organ; details: in vivo; method in brief: as §1
Occipital cortex [36] = assay: Drug uptake in cynomolgus monkey occipital cortex after 45 mins; format: ADME, tissue-based, Macaca fascicularis; details: in vivo, 0.75 h; method in brief: as §1
Occipital cortex [37] = assay: Drug uptake in cynomolgus monkey occipital cortex in presence of citalopram after 85 mins; format: ADME, tissue-based, Macaca fascicularis; details: in vivo; method in brief: as §1
Frontal cortex [38] = assay: Drug uptake in cynomolgus monkey frontal cortex after 45 mins; format: ADME, tissue-based, Macaca fascicularis; details: in vivo, 0.75 h; method in brief: as §1
Frontal cortex [39] = assay: Drug uptake in cynomolgus monkey frontal cortex in presence of citalopram after 85 mins; format: ADME, tissue-based, Macaca fascicularis; details: in vivo; method in brief: as §1
Thalamus [40] = assay: Drug uptake in cynomolgus monkey thalamus after 45 mins; format: ADME, tissue-based, Macaca fascicularis; details: in vivo, 0.75 h; method in brief: as §1
Caudate [41] = assay: Drug uptake in cynomolgus monkey caudate after 45 mins; format: ADME, tissue-based, Macaca fascicularis, Caudate nucleus; details: in vivo, 0.75 h; method in brief: as §1
[42] = target: Sodium-dependent serotonin transporter (Homo sapiens, UniProt P31645); assay: Displacement of [3H]citalopram from human SERT expressed in HEK293 cells; format: cell-based
Method in brief: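 Membranes (30–70 µg protein) from HEK-293 cells stably expressing hSERT, grown in DMEM/10% FBS/Geneticin. Incubated 2 h at room temperature with [3H]citalopram in 53 mM Tris, 126 mM NaCl, 5.3 mM KCl, pH 7.9. Competitor: 12 concentrations, 10^-13 to 10^-5 M, in triplicate. Rapid filtration on GF/B with cold buffer washes; Ki averaged from ≥2 separate assays.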

[43] = target: Sodium-dependent dopamine transporter (Homo sapiens, UniProt Q01959); assay: Displacement of [125I]RTI-55 from human DAT expressed in MDCK cells; format: cell-based
Method in brief: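 MDCK cells stably expressing hDAT, grown to confluency in DMEM with 10% FBS and Geneticin, harvested in PBS/0.53 mM EDTA. Membranes (30–70 µg protein) were incubated 1 h at room temperature with 2.0 nM [125I]RTI-55 in 42 mM sodium phosphate/320 mM sucrose, pH 7.4. Competitor: 12 concentrations, 10^-13 to 10^-5 M, in triplicate. Filtered through PEI-soaked GF/B filters; Ki averaged over ≥2 assays.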

[44] = target: Sodium-dependent noradrenaline transporter (Homo sapiens, UniProt P23975); assay: Displacement of [3H]nisoxetine from human NET t expressed in HEK293 cells; format: cell-based
Method in brief: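 Membranes (30–70 µg protein) from HEK-293 cells stably expressing hNET. Equilibrium with [3H]nisoxetine for 4 h at 4 °C in 53 mM Tris, 320 mM NaCl, 5.3 mM KCl, pH 7.4 at 4 °C. Competitor: 12 concentrations, 10^-13 to 10^-5 M, in triplicate. Ended by vacuum filtration through PEI-presoaked GF/B filters; Ki averaged from at least two assays, each in duplicate.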

Homo sapiens [45] = organism: Homo sapiens; assay: Selectivity for human DAT to human SERT
Method in brief: (§3)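 Ratio of Ki at hDAT or hNET to Ki at hSERT. Ki values come from competition binding on transfected cell membranes: [125I]RTI-55 (MDCK-hDAT), [3H]nisoxetine (HEK-hNET) or [3H]citalopram (HEK-hSERT); 12 competitor concentrations from 10^-13 to 10^-5 M.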

Homo sapiens [46] = organism: Homo sapiens; assay: Selectivity for human NET to human SERT; method in brief: as §3

Sodium-dependent noradrenaline transporter, sequence (P23975 whole entry): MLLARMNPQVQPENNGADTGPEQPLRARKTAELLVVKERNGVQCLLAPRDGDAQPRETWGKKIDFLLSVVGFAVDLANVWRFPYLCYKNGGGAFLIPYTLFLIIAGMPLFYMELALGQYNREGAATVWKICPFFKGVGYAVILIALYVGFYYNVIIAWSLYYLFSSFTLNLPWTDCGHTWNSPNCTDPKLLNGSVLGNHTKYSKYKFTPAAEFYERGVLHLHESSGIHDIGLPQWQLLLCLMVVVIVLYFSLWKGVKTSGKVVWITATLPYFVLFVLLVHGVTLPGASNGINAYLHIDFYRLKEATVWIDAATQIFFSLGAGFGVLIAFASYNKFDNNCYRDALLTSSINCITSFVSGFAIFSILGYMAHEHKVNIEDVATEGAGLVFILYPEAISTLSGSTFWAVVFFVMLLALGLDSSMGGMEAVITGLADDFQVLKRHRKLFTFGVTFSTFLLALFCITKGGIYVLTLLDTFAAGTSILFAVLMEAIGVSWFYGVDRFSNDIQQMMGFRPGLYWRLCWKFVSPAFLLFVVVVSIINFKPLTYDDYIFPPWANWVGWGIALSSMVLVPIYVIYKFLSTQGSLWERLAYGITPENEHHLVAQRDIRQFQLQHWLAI
Sodium-dependent dopamine transporter, sequence (Q01959 whole entry): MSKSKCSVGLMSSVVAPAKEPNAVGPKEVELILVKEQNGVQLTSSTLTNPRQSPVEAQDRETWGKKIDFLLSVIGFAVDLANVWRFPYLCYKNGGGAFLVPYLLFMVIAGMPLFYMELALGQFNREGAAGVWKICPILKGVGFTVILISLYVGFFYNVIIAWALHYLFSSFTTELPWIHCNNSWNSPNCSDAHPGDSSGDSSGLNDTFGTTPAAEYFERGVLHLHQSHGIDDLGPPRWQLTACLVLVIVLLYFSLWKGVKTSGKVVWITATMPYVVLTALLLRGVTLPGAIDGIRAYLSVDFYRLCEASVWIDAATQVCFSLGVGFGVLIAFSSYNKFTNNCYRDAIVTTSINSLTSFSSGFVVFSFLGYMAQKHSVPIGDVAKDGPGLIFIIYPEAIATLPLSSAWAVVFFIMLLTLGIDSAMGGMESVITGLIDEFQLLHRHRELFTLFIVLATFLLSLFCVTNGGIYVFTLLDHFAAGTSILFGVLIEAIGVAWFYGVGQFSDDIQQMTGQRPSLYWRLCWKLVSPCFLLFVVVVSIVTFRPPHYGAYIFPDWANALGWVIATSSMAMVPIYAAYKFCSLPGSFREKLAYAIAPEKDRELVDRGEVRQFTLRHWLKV
Sodium-dependent serotonin transporter, sequence (P31645 whole entry): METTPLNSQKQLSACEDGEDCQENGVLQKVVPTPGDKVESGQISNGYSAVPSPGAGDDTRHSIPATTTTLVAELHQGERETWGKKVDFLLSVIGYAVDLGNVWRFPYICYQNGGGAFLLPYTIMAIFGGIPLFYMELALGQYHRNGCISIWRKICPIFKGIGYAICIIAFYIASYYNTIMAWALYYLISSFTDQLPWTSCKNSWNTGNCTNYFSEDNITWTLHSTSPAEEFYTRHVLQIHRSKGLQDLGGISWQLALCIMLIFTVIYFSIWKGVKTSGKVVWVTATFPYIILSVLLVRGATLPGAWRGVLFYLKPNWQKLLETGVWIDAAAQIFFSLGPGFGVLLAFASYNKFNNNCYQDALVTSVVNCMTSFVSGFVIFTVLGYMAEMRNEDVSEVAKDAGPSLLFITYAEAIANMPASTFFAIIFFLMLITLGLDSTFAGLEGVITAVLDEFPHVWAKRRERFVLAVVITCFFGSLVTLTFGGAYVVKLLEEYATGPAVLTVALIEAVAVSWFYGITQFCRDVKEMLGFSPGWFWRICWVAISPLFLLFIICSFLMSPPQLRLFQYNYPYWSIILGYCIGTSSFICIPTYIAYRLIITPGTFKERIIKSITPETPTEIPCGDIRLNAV

Ratio (Caudate [1]): 1.8 | Ratio (Caudate [2]): 1.3 | Ratio (Putamen [3]): 1.9 | Ratio (Putamen [4]): 1.4 | Ratio (Thalamus [5]): 2 | Ratio (Thalamus [6]): 1.63 | Ratio (Midbrain [7]): 2.4 | Ratio (Midbrain [8]): 1.7 | Ratio (Pons [9]): 1.9 | Ratio (Pons [10]): 1.5 | Ratio (Medulla [11]): 2.5 | Ratio (Medulla [12]): 1.6 | Ratio (Occipital cortex [13]): 1.2 | Ratio (Occipital cortex [14]): 1.1 | Ratio (Frontal cortex [15]): 1 | Ratio (Frontal cortex [16]): 1 | logD [17]: 1.82 | Ratio (Caudate [18]): 1.8 | Ratio (Midbrain [19]): 3 | Ratio (Putamen [20]): 2.3 | Ratio (Thalamus [21]): 2.06 | Ratio (Pons [22]): 1.65 | Ratio (Medulla [23]): 2.4 | Ratio (Occipital cortex [24]): 1.2 | Ratio (Frontal cortex [25]): 1.09
Compound: CN([11CH3])Cc1cc(I)ccc1Sc1ccc(CO)cc1N

Ratio (Caudate [26]): 1.06 | Ratio (Putamen [27]): 1.8 | Ratio (Putamen [28]): 1.2 | Ratio (Thalamus [29]): 1.3 | Ratio (Midbrain [30]): 2.3 | Ratio (Midbrain [31]): 1.2 | Ratio (Pons [32]): 2 | Ratio (Pons [33]): 1.4 | Ratio (Medulla [34]): 2 | Ratio (Medulla [35]): 1.1 | Ratio (Occipital cortex [36]): 1.3 | Ratio (Occipital cortex [37]): 1.04 | Ratio (Frontal cortex [38]): 1.06 | Ratio (Frontal cortex [39]): 1 | logD [17]: 2.06 | Ratio (Midbrain [19]): 3.4 | Ratio (Thalamus [21]): 2.3 | Ratio (Pons [22]): 2.8 | Ratio (Medulla [23]): 2.1 | Ratio (Frontal cortex [25]): 1.04 | Ratio (Thalamus [40]): 1.9 | Ratio (Caudate [41]): 1.6
Compound: CN([11CH3])Cc1cc(F)ccc1Sc1ccc(CO)cc1N

Ratio (Caudate [1]): 1.4 | Ratio (Caudate [2]): 1 | Ratio (Putamen [3]): 1.6 | Ratio (Putamen [4]): 1.2 | Ratio (Thalamus [5]): 1.8 | Ratio (Thalamus [6]): 1.4 | Ratio (Midbrain [7]): 2.4 | Ratio (Midbrain [8]): 1.2 | Ratio (Pons [9]): 2 | Ratio (Pons [10]): 1.23 | Ratio (Medulla [11]): 2.3 | Ratio (Medulla [12]): 1.1 | Ratio (Occipital cortex [13]): 1.35 | Ratio (Occipital cortex [14]): 1.1 | Ratio (Frontal cortex [15]): 1 | Ratio (Frontal cortex [16]): 1 | logD [17]: 2.63 | Ratio (Caudate [18]): 1.7 | Ratio (Midbrain [19]): 3.24 | Ratio (Putamen [20]): 2.4 | Ratio (Thalamus [21]): 2.3 | Ratio (Pons [22]): 2.8 | Ratio (Medulla [23]): 2.6 | Ratio (Occipital cortex [24]): 1.34 | Ratio (Frontal cortex [25]): 1.06
Compound: CN([11CH3])Cc1cc(Br)ccc1Sc1ccc(CO)cc1N

Ki [42]: 0.29 nM | Ki [43]: 221 nM | Ki [44]: 725 nM | Ratio Ki (Homo sapiens [45]): 762 | Ratio Ki (Homo sapiens [46]): > 2000
Compound: CN(C)Cc1cc(Br)ccc1Sc1ccc(CO)cc1N

Ki [42]: 1.26 nM | Ki [43]: > 2000 nM | Ki [44]: 618 nM | Ratio Ki (Homo sapiens [45]): > 1000 | Ratio Ki (Homo sapiens [46]): 490
Compound: CN(C)Cc1cc(F)ccc1Sc1ccc(CO)cc1N

Ki [43]: > 1000 nM | Ratio Ki (Homo sapiens [45]): > 1000 | Ratio Ki (Homo sapiens [46]): 532 | logD [17]: 1.6
Compound: CN(C)Cc1ccccc1Sc1ccc(CO)cc1N

Ki [42]: 0.31 nM | Ki [43]: > 2000 nM | Ki [44]: 467 nM | Ratio Ki (Homo sapiens [45]): > 1000 | Ratio Ki (Homo sapiens [46]): > 1000
Compound: CN(C)Cc1cc(I)ccc1Sc1ccc(CO)cc1N

From ChEMBL document CHEMBL1140708, “Synthesis and in vivo evaluation of halogenated N,N-dimethyl-2-(2'-amino-4'-hydroxymethylphenylthio)benzylamine derivatives as PET serotonin transporter ligands” (J Med Chem, 2008)
